One block for each compound: values may come before it.
What was measured:
T. brucei MetRS [1] = target: T1, T. brucei MetRS (Trypanosoma brucei brucei, UniProt Q38C91); assay: Luminescence; format: biochemical
T1 sequence (Q38C91 1-773): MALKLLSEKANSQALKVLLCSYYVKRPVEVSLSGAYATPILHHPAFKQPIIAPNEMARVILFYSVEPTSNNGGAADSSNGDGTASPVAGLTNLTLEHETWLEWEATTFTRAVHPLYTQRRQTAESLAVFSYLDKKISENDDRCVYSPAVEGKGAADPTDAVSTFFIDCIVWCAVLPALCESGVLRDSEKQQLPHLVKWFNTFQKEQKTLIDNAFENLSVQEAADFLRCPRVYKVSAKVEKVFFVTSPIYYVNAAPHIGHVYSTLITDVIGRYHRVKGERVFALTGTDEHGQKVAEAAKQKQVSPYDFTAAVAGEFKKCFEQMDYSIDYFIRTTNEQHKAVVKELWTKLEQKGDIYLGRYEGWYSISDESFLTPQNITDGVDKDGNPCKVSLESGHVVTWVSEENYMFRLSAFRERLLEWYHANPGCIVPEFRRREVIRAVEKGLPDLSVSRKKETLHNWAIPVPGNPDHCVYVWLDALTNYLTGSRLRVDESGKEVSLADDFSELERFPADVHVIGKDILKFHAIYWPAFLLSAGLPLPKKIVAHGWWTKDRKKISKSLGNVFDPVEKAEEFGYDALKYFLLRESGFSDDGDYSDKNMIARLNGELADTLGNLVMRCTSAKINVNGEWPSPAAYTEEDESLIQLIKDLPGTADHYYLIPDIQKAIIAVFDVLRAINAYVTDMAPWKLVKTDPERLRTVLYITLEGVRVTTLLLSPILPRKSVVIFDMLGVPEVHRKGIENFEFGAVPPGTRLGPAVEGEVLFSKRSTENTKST

Jurkat cells = assay: Jurkat cell cytotoxicity counterscreen; format: cell-based
Procedure, shortened: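 Jurkat E6.1 suspension cells grown in RPMI-1640 with 10% dialyzed FBS, NEAA, pyruvate, HEPES, glutamine and antibiotic-antimycotic at 37 °C, 5% CO₂. CellTiter-Glo added, 10 min RT, then luminescence read. Tested in triplicate. Data normalized per plate: 8 µM doxorubicin as high control, DMSO as low control.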

T. brucei MetRS [2] = target: T1, T. brucei MetRS; assay: Orthogonal fluorescence polarization AMP production assay; format: biochemical
Procedure, shortened: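 Concentration-response was run in triplicate as a 10-point serial dilution from 120 µM. AMP was detected by FP with a Transcreener AMP²/GMP² reagent (Cy5, excitation 620 nm, emission 688 nm), with FP = (S − P)/(P + S). Percent inhibition was normalized per plate between DMSO-only wells and wells with 1.5 µM reference inhibitor.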

[3] = target: T2, human mitochondrial MetRS (Homo sapiens, UniProt Q96GW9); assay: Aminoacylation assay, selectivity counterscreen; format: biochemical
T2 sequence (Q96GW9 30-593): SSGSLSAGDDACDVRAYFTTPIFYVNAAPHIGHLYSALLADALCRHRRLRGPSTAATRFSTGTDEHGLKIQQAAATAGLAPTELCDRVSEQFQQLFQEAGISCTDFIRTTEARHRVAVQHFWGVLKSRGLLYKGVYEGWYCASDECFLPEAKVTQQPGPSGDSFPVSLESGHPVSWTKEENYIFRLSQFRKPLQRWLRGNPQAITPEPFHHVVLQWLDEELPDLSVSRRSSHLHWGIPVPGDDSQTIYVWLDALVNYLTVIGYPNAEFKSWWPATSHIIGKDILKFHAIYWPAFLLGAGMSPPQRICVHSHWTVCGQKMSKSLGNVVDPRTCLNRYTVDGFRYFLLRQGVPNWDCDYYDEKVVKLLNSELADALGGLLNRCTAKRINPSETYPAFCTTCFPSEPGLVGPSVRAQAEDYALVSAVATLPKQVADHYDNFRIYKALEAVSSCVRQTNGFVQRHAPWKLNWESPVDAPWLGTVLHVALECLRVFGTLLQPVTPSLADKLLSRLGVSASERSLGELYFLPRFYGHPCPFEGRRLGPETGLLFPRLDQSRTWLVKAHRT

T. brucei MetRS [4] = target: T1, T. brucei MetRS; assay: Aminoacylation assay, incorporation of [3H]L-methionine into tRNA; format: biochemical
T. brucei MetRS [5] = target: T1, T. brucei MetRS; conditions: formerly shown; cited from earlier work
[6] = cited from earlier work
[7] = luminescence ATP depletion assay, 1536-well
[8] = fluorescence polarization assay

Structure (SMILES): O=C(Cn1cc(C(=O)C(=O)N2CCOCC2)c2ccccc21)Nc1cccc(C(F)(F)F)c1 [CID 2973195]
- IC50 (T. brucei MetRS [1]; [7]): 0.171 µM
- pIC50 (T. brucei MetRS [1]; [7]): 6.77
- IC50 (Jurkat cells; Jurkat cytotoxicity assay): > 83 µM
- pIC50 (Jurkat cells; Jurkat cytotoxicity assay): < 4.08
- IC50 (T. brucei MetRS [2]; [8]): 0.292 µM
- pIC50 (T. brucei MetRS [2]; [8]): 6.53

Structure (SMILES): COc1cccc(NC(=O)CSc2nnc3c(n2)[nH]c2ccc(C)cc23)c1 [CID 24793614]
- IC50 (T. brucei MetRS [1]; [7]): 0.044 µM

Structure (SMILES): O=C(CCCSc1ccc(Cl)cc1)Nc1ccccc1O [CID 16312830]
- activity in the Jurkat cytotoxicity assay (Jurkat cells; dose response, highest dilution 83.3 M): activity

- % inhibition ([3]; at 1, human mitochondrial MetRS): 14.3%
- % inhibition ([3]; at 10, human mitochondrial MetRS): 80.3%
Structure (SMILES): CN(Cc1cc(Cl)cc(Cl)c1)[C@H]1C[C@H]2c3[nH]c4ccccc4c3CCN2C(=O)[C@H]1CO [CID 46902334]

- % inhibition (T. brucei MetRS [4]): 28%
Structure (SMILES): O=C(CN1CCSC1=NCc1ccccc1)c1ccc(Cl)c(Cl)c1 [CID 4656759]

Structure (SMILES): Cn1nc(C(F)(F)F)c(-c2cccc(C(F)(F)F)c2)c1NC(=O)Nc1ccc(F)cc1 [CID 2810697]
- activity in fluorescence polarization assay (T. brucei MetRS [2]; dose response curve): inactivity

Structure (SMILES): Oc1cc(NCCCNCc2cc(Cl)cc(Cl)c2)nc2ccccc12 [CID 18353708, 2-((3-((3,5-dichlorobenzyl)amino)propyl)amino)quinolin-4(1H)-one, reference compound]
- inhibition of T. brucei MetRS (T. brucei MetRS [5]): sub-micromolar inhibition
- IC50 (T. brucei MetRS [1]): 0.0242 ± 0.00274 µM
- Hill slope (T. brucei MetRS [1]; luminescence ATP depletion assay, N=11): 4.41 ± 0.56
- bioavailability [6]: poor bioavailability
- IC50 (T. brucei MetRS [2]): 0.0303 ± 0.00481 µM
- Hill slope (T. brucei MetRS [2]; fluorescence polarization assay, N=3): 4.34 ± 0.17

— publication PMC4378865 (Journal of biomolecular screening, 2014)
